Values belong to the compound of their own block, whether it stands above or below them.
What was measured:
[1] = test system: Rattus norvegicus; assay: Antihyperglycemic activity in sucrose-loaded Sprague-Dawley rat at 100 mg/kg; format: functional
Summary of the method: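 Male rats (169 ± 20 g) fasted 16 h; those with glucose 60–80 mg/dl, in groups of five to six, received compound orally as a 1.0% gum acacia suspension at 100 mg/kg, and controls got vehicle alone. Sucrose (10.0 g/kg, oral) followed 30 min later. Glucose was read at 30, 60, 90 and 120 min, and % fall was taken from AUC versus control (active if p < 0.05).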

[2] = test system: Rattus norvegicus; assay: Antihyperglycemic activity in sucrose charged streptozotocin-induced beta cell damaged diabetic Sprague-Dawley rat at 100 mg/kg; format: functional
Summary of the method: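 Overnight-fasted male rats got streptozotocin at 60 mg/kg i.p., freshly dissolved in 100 mM citrate buffer pH 4.5. Those with glucose 150–250 mg/dl at 48 h were grouped. Each rat was given sucrose at 2.5 g/kg after test-sample treatment. Glucose was measured at 30, 60, 90, 120, 180, 240 and 300 min and 24 h after dosing, with food withheld.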

[3] = biological target: Glucagon receptor (Homo sapiens, UniProt P47871); assay: Inhibition of [125I]glucagon binding to glucagon receptor
Chain of Glucagon receptor (P47871 whole entry): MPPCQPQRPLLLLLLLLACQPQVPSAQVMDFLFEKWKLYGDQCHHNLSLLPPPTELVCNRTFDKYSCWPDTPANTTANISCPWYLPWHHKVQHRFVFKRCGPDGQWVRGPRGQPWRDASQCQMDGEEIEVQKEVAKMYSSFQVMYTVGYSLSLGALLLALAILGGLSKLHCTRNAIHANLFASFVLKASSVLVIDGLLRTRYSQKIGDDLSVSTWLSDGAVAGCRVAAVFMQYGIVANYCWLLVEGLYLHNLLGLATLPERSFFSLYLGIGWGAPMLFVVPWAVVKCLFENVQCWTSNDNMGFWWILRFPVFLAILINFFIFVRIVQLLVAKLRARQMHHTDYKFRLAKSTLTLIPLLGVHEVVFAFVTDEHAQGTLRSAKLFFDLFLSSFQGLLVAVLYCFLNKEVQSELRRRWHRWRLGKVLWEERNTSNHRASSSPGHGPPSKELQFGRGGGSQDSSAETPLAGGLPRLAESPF

SMILES: O=C(c1ccc(OCCCNCc2ccccc2)cc1)c1cccc2ccccc12
- Activity [1]: 8.06%
- Activity [2]: 7.5%

SMILES: COc1ccc(NCCOc2ccc(C(=O)c3cccc4ccccc34)cc2)cc1
- Activity [1]: 9.71%
- Activity [2]: 9.2%

SMILES: O=C(c1ccc(OCCCNC2CCCCC2)cc1)c1cccc2ccccc12
- Activity [1]: 11.16%

SMILES: CN(C)C(=N)NC(=N)N [METFORMIN]
- Activity [1]: 12.9%

SMILES: O=C(c1ccc(OCCCCl)cc1)c1cccc2ccccc12
- Activity [1]: 22%
- Activity [2]: 8.5%

- IC50 [3]: 55 µM
SMILES: O=C(c1ccc(OCCN2CCCC2)cc1)c1cccc2ccccc12
- Activity [1]: 17.2%
- Activity [2]: 17%

SMILES: COc1ccc(NCCCOc2ccc(C(=O)c3cccc4ccccc34)cc2)cc1
- Activity [1]: 16.17%
- IC50 [3]: 35 µM
- Activity [2]: 12.6%

SMILES: O=C(c1ccc(OCCNC2CCCCC2)cc1)c1cccc2ccccc12
- Activity [1]: 7.16%

SMILES: Cc1ccc(S(=O)(=O)NC(=O)NN2CC3CCCC3C2)cc1 (stereo not given) [GLICLAZIDE]
- Activity [1]: 40.4%
- Activity [2]: 27.7%

SMILES: O=C(c1ccc(OCCCl)cc1)c1cccc2ccccc12
- Activity [1]: 24%

SMILES: O=C(c1ccc(OCCN2CCCCC2)cc1)c1cccc2ccccc12
- Activity [1]: 15.4%
- Activity [2]: 11.3%

SMILES: O=C(c1ccc(OCCNCc2ccccc2)cc1)c1cccc2ccccc12
- Activity [1]: 14.9%
- Activity [2]: 5.6%

- IC50 [3]: 17 µM
SMILES: O=C(c1ccc(OCCCN2CCCC2)cc1)c1cccc2ccccc12
- Activity [1]: 28.8%
- Activity [2]: 27%

SMILES: COc1ccc(Cl)cc1C(=O)NCCc1ccc(S(=O)(=O)NC(=O)NC2CCCCC2)cc1 [GLYBURIDE]
- Activity [1]: 33.7%
- Activity [2]: 29%

SMILES: CCN(CC)CCOc1ccc(C(=O)c2cccc3ccccc23)cc1
- Activity [1]: 7.21%

SMILES: O=C(c1ccc(OCCCN2CCCCC2)cc1)c1cccc2ccccc12
- Activity [1]: 7.16%
- Activity [2]: 6.8%
